According to ChEMBL document CHEMBL1177839, “Synthesis and preliminary biological evaluation of novel taspine derivatives as anticancer agents” (Eur J Med Chem, 2010):

How the values were obtained:
HeLa = test: Antiproliferative activity against human HeLa cells after 48 hrs by MTT assay; format: functional, cell-based
Caco-2 = test: Antiproliferative activity against human Caco-2 cells after 48 hrs by MTT assay; format: functional, cell-based; settings: Caco-2, 48 h
In short: (§1)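 Cells in exponential growth harvested and seeded at 1 ×10⁴ cells/well, incubated 24 h at 37 °C, then exposed to a range of compound concentrations for 48 h. Viability read by MTT; IC₅₀ derived from dose-dependent growth inhibition.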

A549 = test: Antiproliferative activity against human A549 cells after 48 hrs by MTT assay; format: functional, cell-based; settings: A549, 48 h; in short: as §1
HT-29 = test: Antiproliferative activity against human HT-29 cells after 48 hrs by MTT assay; format: functional, cell-based; settings: HT-29, 48 h
[1] = Antiproliferative activity against human ECV304 cells after 48 hrs by MTT assay; format: cell-based; settings: ECV-304, 48 h; in short: as §1
A-431 = test: Antiproliferative activity against human A431 cells abnormally expressing EGFR after 48 hrs by MTT assay; format: functional, cell-based; settings: A-431, 48 h; in short: as §1
PANC-1 = test: Antiproliferative activity against human PANC1 cells after 48 hrs by MTT assay; format: functional, cell-based; settings: PANC-1, 48 h
A-375 = test: Antiproliferative activity against human A375 cells after 48 hrs by MTT assay; format: functional, cell-based; settings: A-375, 48 h
MCF7 = test: Antiproliferative activity against human MCF7 cells after 48 hrs by MTT assay; format: functional, cell-based; settings: MCF7, 48 h
SMMC-7721 = test: Antiproliferative activity against human SMMC7721 cells after 48 hrs by MTT assay; format: functional, cell-based; settings: SMMC-7721, 48 h
HEK293 = test: Antiproliferative activity against human HEK293 cells overexpressing EGFR after 48 hrs by MTT assay; format: cell-based; settings: HEK293, 48 h; in short: as §1

IC50 (HeLa) [µM] | IC50 (Caco-2) [µM] | IC50 (A549) [µM] | IC50 (HT-29) [µM] | IC50 (PANC-1) [µM] | IC50 (A-375) [µM] | IC50 (MCF7) [µM] | IC50 (SMMC-7721) [µM] | SMILES | IC50 [1] [µM] | IC50 (A-431) [µM] | IC50 (HEK293) [µM]
415 | 75.9 | 259 | 122 | 166 | 174 | 83.7 | 78.2 | CNC(=O)c1ccc(OC)c(O)c1-c1c(C(=O)NC)ccc(OC)c1OCCN1CCOCC1 | 1360 | 75.9 | 116
 |  |  | 47.2 |  |  |  | 126 | CNC(=O)c1ccc(OC)c(OCCN2CCNCC2)c1-c1c(C(=O)NC)ccc(OC)c1OCC(=O)Nc1ccc(F)c(Cl)c1 |  |  | 
 | 3100 | 111 |  |  |  |  |  | COC(=O)c1cc(OC(=O)c2cc(O)c(OC)cc2CCN(C)C)ccc1OC |  |  | 
97.6 | 104 | 64.7 | 200 | 217 | 106 |  | 95.7 | CNC(=O)c1ccc(OC)c(O)c1-c1c(C(=O)NC)ccc(OC)c1O | 113 | 104 | 88
117 | 167 | 241 | 133 | 159 | 242 | 123 | 124 | CNC(=O)c1ccc(OC)c(OCCN(C)C)c1-c1c(C(=O)NC)ccc(OC)c1OCC(=O)Nc1ccc(F)c(Cl)c1 | 57.2 |  | 
100 | 3310 | 194 | 44.7 | 110 | 25.1 | 60.4 | 194 | CNC(=O)c1ccc(OC)c(OCCN2CCOCC2)c1-c1c(C(=O)NC)ccc(OC)c1OCC(=O)Nc1ccc(F)c(Cl)c1 |  |  | 
53.4 | 20.3 | 73.5 | 214 | 191 | 217 | 109 | 109 | CNC(=O)c1ccc(OC)c(O)c1-c1c(C(=O)NC)ccc(OC)c1OCC(=O)Nc1ccc(F)c(Cl)c1 | 72.2 |  | 
 | 52.5 | 158 |  |  |  |  |  | COC(=O)c1cc(OC(=O)c2ccc(OC)c(O)c2)c(OC)cc1CCN1CCOCC1 | 2.67 |  | 
 |  | 180 |  |  |  |  |  | COC(=O)c1cc(OC(=O)c2ccc(OC)c(O)c2)c(OC)cc1CCNc1ccc(F)c(Cl)c1 | 61 |  | 

SMILES | IC50 (HeLa) [µM] | IC50 (Caco-2) [µM] | IC50 (A549) [µM] | IC50 (HT-29) [µM] | IC50 (PANC-1) [µM] | IC50 (A-375) [µM] | IC50 (MCF7) [µM] | IC50 (SMMC-7721) [µM] | IC50 [1] [µM] | IC50 (A-431) [µM] | IC50 (HEK293) [µM]
COc1ccc2c(=O)oc3c(OC)cc(CCN(C)C)c4c(=O)oc1c2c34 [TASPINE] |  | 153 | 4.18 |  |  |  |  |  | 22.3 | 11.2 | 16
COC(=O)c1cc(OC(=O)c2ccc(OC)c(O)c2)c(OC)cc1CCN(C)C |  | 110 | 453 |  |  |  |  |  |  |  | 
